Measured values as given in ChEMBL document CHEMBL1122752, “Nucleosides. 129. Synthesis of antiviral nucleosides: 5-alkenyl-1-(2-deoxy-2-fluoro-beta-D-arabinofuranosyl)uracils” (J Med Chem, 1984).
pEC50: −log10 of the molar value.

How the values were obtained:
[1] = Cytotoxicity expressed as ID50 which is the concentration required for 50% growth inhibition of normal human lymphocytes.; conditions: read-out: ID50 (the source's name)
Outline: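 Normal human lymphoblasts stimulated with PHA; drug concentration causing 50% inhibition of replication (ID50) determined; values are means of three separate experiments run in parallel.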

Vero [2] = assay: In vitro antiviral activity was determined by plaque-reduction assay in HSV-1(strain 2931) infected Vero cell monolayers; type: functional; conditions: Chlorocebus sabaeus, read-out: ED50 (the source's name)
Outline: (§1)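 Vero cell monolayers infected with about 20–30 pfu per well (HSV-1 strain 2931 or HSV-2 strain G), 2 h incubation, then overlaid with maintenance medium containing various drug concentrations. Plaques counted after 2 days of development. ED50 (50% plaque reduction) calculated by linear regression. Values are the mean of three separate experiments run in parallel.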

Vero [3] = assay: In vitro antiviral activity was determined by plaque-reduction assay in HSV-2 (strain G) infected Vero cell monolayers; type: functional; conditions: Chlorocebus sabaeus, read-out: ED50 (the source's name); outline: as §1

Row | Structure (SMILES) | GI50 [1] | pEC50 (Vero [2]) | pEC50 (Vero [3])
1 | O=c1[nH]c(=O)n([C@H]2O[C@@H](CO)[C@H](O)[C@@H]2F)cc1/C=C/Br | > 100000 nM | 6.40 | 4.86
2 | O=c1[nH]c(=O)n([C@H]2C[C@H](O)[C@@H](CO)O2)cc1/C=C/Br [BRIVUDINE] | – | 7.15 | 4.89
3 | C=Cc1cn([C@@H]2O[C@H](CO)[C@@H](O)[C@H]2F)c(=O)[nH]c1=O | > 100000 nM | 6.80 | 6.16
4 | O=c1[nH]c(=O)n([C@@H]2O[C@H](CO)[C@@H](O)[C@@H]2F)cc1/C=C/Cl | > 100000 nM | 6.27 | 5.16
5 | O=c1[nH]c(=O)n([C@@H]2O[C@H](CO)[C@@H](O)[C@@H]2F)cc1/C=C/I | > 100000 nM | 5.96 | 4.76
6 | Nc1nc(=O)n([C@@H]2O[C@H](CO)[C@@H](O)[C@H]2F)cc1I | 8600 nM | 7.62 | 7.85
7 | CCc1cn([C@H]2O[C@@H](CO)[C@H](O)[C@@H]2F)c(=O)[nH]c1=O | > 100000 nM | 6.62 | 6.19
